Numbering of substitutions follows the chain as printed.
Experiments:
Conditions in all cases: stereoisomer not certain
[1] = biological target: T1, OR6C65 (Homo sapiens) (UniProt A6NJZ3)
T1 sequence (whole entry): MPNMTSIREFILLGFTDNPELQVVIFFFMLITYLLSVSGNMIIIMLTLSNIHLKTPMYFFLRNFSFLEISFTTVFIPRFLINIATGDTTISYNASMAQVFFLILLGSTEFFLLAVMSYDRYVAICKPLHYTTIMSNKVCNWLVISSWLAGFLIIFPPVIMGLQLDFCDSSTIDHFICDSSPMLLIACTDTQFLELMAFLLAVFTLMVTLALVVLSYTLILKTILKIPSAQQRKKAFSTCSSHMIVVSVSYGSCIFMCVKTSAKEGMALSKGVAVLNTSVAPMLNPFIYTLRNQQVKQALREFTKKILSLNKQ
Method in brief: (§1)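 Values were gathered from published papers (main text and supplementary material), with extra details requested from the original authors when needed, and checked for typos and inconsistencies. Each receptor–molecule pair is called responsive (active) if the original authors judged the measured signal statistically different from baseline, and non-responsive (inactive) otherwise. Assay methods varied by source, often transient mammalian cell-line luciferase assays. Recorded details include cell line, G-protein, co-transfected protein and tags.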

[2] = biological target: T2, OR6C68 (Homo sapiens) (UniProt A6NDL8)
T2 sequence (whole entry): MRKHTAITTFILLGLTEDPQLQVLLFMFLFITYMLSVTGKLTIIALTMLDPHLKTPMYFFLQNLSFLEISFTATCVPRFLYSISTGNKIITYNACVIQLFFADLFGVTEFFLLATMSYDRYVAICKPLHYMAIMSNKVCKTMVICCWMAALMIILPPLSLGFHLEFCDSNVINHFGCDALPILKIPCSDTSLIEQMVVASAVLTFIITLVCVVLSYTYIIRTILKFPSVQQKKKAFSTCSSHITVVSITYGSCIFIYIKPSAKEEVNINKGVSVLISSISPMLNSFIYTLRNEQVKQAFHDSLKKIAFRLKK
Method in brief: as §1

[3] = biological target: T3, OR6C70 (Homo sapiens) (UniProt A6NIJ9)
T3 sequence (whole entry): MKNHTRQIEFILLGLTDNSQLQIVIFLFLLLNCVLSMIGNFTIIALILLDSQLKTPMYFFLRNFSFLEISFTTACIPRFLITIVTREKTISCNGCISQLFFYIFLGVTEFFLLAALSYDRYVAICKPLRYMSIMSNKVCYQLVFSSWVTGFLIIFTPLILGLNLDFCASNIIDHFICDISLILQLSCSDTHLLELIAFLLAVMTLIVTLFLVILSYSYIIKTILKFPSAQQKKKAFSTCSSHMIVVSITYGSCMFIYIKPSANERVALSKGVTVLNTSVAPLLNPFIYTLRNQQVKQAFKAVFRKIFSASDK
Method in brief: as §1

[4] = biological target: T4, OR6C74 (Homo sapiens) (UniProt A6NCV1)
T4 sequence (whole entry): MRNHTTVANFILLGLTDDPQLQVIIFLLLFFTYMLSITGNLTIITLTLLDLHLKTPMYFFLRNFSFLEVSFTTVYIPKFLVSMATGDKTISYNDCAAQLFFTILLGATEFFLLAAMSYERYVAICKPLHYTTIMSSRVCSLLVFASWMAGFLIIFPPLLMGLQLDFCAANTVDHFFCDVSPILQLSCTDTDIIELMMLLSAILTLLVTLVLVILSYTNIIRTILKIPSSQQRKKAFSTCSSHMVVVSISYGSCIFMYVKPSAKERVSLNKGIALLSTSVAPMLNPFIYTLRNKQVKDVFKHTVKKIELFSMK
Method in brief: as §1

[5] = biological target: T5, OR6C75 (Homo sapiens) (UniProt A6NL08)
T5 sequence (whole entry): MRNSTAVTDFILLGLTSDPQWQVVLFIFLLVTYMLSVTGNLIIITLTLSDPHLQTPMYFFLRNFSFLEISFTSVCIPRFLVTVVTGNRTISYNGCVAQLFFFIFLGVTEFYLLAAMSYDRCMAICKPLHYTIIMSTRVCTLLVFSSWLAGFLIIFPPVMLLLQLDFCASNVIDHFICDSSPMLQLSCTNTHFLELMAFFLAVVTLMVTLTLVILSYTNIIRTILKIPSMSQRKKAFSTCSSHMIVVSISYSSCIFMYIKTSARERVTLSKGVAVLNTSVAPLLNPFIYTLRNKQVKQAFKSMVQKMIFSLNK
Method in brief: as §1

[6] = biological target: T6, OR6C76 (Homo sapiens) (UniProt A6NM76)
T6 sequence (whole entry): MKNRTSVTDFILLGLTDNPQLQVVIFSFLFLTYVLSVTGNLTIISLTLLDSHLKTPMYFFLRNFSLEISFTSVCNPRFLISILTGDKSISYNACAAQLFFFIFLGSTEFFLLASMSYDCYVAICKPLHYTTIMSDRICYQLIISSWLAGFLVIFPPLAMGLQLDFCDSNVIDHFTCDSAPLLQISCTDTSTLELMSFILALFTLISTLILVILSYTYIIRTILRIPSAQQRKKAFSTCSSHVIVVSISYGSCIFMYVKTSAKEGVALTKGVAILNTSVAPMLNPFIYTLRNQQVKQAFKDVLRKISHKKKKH
Method in brief: as §1

[7] = biological target: T7, OR6F1 (Homo sapiens) (UniProt Q8NGZ6)
T7 sequence (whole entry): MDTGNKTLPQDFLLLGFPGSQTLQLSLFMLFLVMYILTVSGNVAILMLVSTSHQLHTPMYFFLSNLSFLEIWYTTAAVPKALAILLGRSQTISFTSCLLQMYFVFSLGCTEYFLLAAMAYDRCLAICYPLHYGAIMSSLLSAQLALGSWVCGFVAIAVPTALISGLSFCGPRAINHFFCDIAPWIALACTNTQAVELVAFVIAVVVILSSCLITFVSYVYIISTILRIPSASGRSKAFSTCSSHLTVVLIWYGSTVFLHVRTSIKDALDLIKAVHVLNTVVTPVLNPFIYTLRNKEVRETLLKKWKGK
Method in brief: as §1

[8] = biological target: T8, OR6J1 (Homo sapiens) (UniProt Q8NGC5)
T8 sequence (whole entry): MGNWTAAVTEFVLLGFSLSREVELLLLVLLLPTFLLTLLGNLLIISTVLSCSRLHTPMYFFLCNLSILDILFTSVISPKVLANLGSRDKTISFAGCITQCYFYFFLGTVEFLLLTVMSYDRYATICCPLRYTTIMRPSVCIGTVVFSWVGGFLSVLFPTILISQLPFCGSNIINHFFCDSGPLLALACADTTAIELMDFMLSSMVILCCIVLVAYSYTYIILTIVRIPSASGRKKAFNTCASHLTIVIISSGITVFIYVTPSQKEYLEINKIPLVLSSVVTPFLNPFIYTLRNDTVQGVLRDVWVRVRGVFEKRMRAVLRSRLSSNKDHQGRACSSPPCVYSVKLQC
Method in brief: as §1

[9] = biological target: T9, OR6K2 (Homo sapiens) (UniProt Q8NGY2)
T9 sequence (whole entry): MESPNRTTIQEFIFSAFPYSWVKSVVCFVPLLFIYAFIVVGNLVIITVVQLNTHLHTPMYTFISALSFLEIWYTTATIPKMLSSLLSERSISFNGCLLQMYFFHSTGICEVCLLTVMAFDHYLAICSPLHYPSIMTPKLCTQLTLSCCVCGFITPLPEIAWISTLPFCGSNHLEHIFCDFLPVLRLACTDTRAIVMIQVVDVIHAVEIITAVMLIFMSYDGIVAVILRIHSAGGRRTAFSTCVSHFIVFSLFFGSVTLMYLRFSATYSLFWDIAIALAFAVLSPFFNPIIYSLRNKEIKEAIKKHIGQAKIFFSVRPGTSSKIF
Method in brief: as §1

[10] = system: T10, OR6K3
T10 sequence (whole entry): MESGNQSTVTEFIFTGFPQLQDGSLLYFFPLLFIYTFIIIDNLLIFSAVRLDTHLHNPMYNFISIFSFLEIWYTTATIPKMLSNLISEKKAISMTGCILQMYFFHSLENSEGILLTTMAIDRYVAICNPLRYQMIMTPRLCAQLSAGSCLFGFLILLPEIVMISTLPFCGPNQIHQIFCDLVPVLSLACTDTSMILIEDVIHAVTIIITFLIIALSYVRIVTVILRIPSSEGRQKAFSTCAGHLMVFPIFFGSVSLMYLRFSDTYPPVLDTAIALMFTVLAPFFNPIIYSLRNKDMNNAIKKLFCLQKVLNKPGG
Method in brief: as §1

[11] = biological target: T11, OR6K6 (Homo sapiens) (UniProt Q8NGW6)
T11 sequence (whole entry): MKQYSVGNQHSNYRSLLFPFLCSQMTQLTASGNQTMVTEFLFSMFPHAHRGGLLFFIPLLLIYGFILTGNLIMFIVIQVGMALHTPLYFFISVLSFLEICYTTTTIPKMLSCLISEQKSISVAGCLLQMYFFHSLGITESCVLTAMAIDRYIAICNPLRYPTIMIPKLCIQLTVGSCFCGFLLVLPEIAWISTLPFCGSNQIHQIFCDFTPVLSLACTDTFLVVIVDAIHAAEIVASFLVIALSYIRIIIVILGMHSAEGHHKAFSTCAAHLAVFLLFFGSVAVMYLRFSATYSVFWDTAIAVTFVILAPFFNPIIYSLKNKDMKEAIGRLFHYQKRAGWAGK
Method in brief: as §1

[12] = biological target: T12, OR6M1 (Homo sapiens) (UniProt Q8NGM8)
T12 sequence (whole entry): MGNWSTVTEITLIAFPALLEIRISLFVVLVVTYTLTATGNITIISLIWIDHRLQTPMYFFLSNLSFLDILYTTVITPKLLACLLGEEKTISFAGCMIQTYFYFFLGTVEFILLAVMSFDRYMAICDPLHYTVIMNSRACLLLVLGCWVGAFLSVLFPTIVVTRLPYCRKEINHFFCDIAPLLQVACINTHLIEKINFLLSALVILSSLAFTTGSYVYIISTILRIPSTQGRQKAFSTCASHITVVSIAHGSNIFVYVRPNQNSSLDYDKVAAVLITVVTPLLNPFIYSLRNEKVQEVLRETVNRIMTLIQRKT
Method in brief: as §1

[13] = system: T13, OR6M1 R224C
T13 sequence (whole entry): T12 sequence (whole entry) with R224C
Method in brief: as §1

[14] = system: T14, OR6M1 T276K
T14 sequence (whole entry): T12 sequence (whole entry) with T276K
Method in brief: as §1

[15] = biological target: T15, OR6N1 (Homo sapiens) (UniProt Q8NGY5)
T15 sequence (whole entry): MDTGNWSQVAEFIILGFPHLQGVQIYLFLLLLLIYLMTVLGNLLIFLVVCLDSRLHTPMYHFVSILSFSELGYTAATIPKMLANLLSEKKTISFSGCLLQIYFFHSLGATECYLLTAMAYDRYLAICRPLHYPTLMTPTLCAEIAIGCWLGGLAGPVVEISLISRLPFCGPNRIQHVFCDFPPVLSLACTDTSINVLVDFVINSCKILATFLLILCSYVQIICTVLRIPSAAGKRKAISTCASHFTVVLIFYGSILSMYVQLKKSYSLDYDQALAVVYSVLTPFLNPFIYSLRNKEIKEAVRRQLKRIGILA
Method in brief: as §1

[16] = biological target: T16, OR6N2 (Homo sapiens) (UniProt Q8NGY6)
T16 sequence (whole entry): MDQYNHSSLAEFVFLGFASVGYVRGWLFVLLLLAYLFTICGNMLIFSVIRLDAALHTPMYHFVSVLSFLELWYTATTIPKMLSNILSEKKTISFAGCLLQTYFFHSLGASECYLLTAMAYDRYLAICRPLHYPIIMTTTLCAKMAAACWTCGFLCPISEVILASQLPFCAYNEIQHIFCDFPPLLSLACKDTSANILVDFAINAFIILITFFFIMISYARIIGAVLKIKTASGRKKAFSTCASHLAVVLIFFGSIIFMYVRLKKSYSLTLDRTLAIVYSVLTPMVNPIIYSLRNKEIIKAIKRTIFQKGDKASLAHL
Method in brief: as §1

[17] = biological target: T17, OR6P1 (Homo sapiens) (UniProt Q8NGX9)
T17 sequence (whole entry): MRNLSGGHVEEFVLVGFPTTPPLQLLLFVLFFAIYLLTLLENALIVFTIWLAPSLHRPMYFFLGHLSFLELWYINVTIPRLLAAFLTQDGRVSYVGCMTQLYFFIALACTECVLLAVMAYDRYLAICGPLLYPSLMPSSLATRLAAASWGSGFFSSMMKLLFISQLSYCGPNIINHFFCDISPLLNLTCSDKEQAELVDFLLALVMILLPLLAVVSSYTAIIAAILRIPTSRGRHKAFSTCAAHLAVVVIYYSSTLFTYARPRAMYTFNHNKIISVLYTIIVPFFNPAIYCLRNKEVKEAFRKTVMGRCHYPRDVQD
Method in brief: as §1

[18] = biological target: T18, OR6Q1 (Homo sapiens) (UniProt Q8NGQ2)
T18 sequence (whole entry): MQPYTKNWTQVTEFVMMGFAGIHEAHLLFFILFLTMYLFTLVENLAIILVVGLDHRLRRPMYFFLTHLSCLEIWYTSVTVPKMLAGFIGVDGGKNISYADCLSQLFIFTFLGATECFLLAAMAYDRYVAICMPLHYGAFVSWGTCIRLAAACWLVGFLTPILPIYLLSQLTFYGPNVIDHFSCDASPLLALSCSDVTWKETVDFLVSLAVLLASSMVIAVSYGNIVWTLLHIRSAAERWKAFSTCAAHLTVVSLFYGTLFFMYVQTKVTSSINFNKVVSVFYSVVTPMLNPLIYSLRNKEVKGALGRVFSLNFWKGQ
Method in brief: as §1

Measured: odorant receptor agonist call

CC1=C(O)C(=O)C(C)O1 (stereo not drawn)
inactive: [1] | [2] | [3] | [4] | [5] | [6] | [7] | [8] | [9] | [10] | [11] | [12] | [13] | [14] | [15] | [16] | [17] | [18]
